These results are taken from ChEMBL document CHEMBL1153739, “Chemical constituents of the bark of Machilus wangchiana and their biological activities” (J Nat Prod, 2009).

One may read the inhibition as the change of the read-out against control, counted positive when it falls. Broadly, the IC50 is the midpoint of a concentration-inhibition curve. Low values mean inhibition by little substance, high ones a need for much substance.

Assay [1] can be described thus: Antiinflammatory activity in rat PMNC assessed as inhibition of platelet activating factor-induced beta-glucuronidase release at 10 uM treated 15 mins before PAF by spectrophotometry. It is filed as functional.
The next assay has as its system BGC-823. As to the kind of experiment: Cytotoxicity against human BGC823 cells. Type of assay: functional, cell-based.
Assay [2] is described as follows: Hepatoprotective activity in rat WB-F344 cells assessed as inhibition of D-galactosamine-induced cytotoxicity at 100 uM treated 1 hr before D-galactosamine challenge after 24 hrs by MTT assay. Type of assay: functional. The method, boiled down: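 Cells plated at 1 × 10⁴ per well in DMEM with 10% fetal calf serum, penicillin and streptomycin, precultured 24 h at 37 °C, 5% CO₂. Sample added in fresh medium 1 h before 50 mM DL-galactosamine for 24 h. Sample toxicity run in parallel without galactosamine. MTT 0.5 mg/mL for 4 h, formazan dissolved in DMSO, OD 490 nm, % inhibition calculated.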
(Formazan colour is commonly taken as a measure of viable cells.)

The next assay deals with A2780. The assay is described as follows: Cytotoxicity against human A2780 cells. It is filed as functional, cell-based.

With `COc1cc([C@H]2c3cc(O)c(OC)cc3C[C@@H](C)[C@@H]2C)ccc1O`, the inhibition at 10 µM in assay [1] amounted to 48%.
Take `CC[C@@]1(O)C(=O)OCc2c1cc1n(c2=O)Cc2cc3ccccc3nc2-1` [CAMPTOTHECIN]: the midpoint of inhibition in the assay on BGC-823, the IC50, lay at 210 nM.
Take `COc1cc(C[C@@H](C)[C@@H](C)Cc2ccc(O)c(OC)c2)ccc1O` [MESODIHYDROGUAIARETIC ACID]: the inhibition at 10 µM in assay [1] came out at 54%.
With `COc1cc([C@@H](OC)[C@@H](C)C(C)=O)ccc1O`, the inhibition at 100 µM in assay [2] was 47%. The inhibition at 10 µM in assay [1] is 67%.
The like results for `COc1cc([C@H]2OC(=O)[C@](C)(O)[C@@H]2C)ccc1O` were, in that order, 39% and 76%.
As for `C#CCCCCCCCC/C=C/C1=C[C@H](C)OC1=O` [HAMABIWALACTONE A], the inhibition at 10 µM in assay [1] turned out to be 60%.
Turning to `COC(=O)c1cc(OC)c2c(c1-c1c(CO)cc(OC)c3c1OCO3)OCO2` [BICYCLOL], the inhibition at 100 µM in assay [2] stood at 41%.
Turning to `COc1cc([C@@H](O)[C@@H](C)C(C)=O)ccc1O`, the inhibition at 100 µM in assay [2] came out at 43%.
`O=C(O)C[C@]12OC(=O)C[C@H]1O[C@@H]1Cc3c(O)cc(O)cc3O[C@@H]12`: the inhibition at 100 µM in assay [2] came to 40%. Also, the inhibition at 10 µM in assay [1] stood at 46%.
Consider `CCO[C@H](c1ccc(O)c(OC)c1)[C@@H](C)C(C)=O`, for which the inhibition at 100 µM in assay [2] came to 54%. Further, in assay [1], the inhibition at 10 µM turned out to be 42%.
Turning to `C=C1OC(=O)/C(=C/CCCCCCCCCCCCCCCCC)[C@H]1O`, the IC50 in the assay with A2780 is 2660 nM; in the assay on BGC-823 it was 130 nM.
In the case of `COc1cc([C@@H]2c3c(cc(OC)c(O)c3OC)C[C@@H](C)[C@H]2C)ccc1O`, the inhibition at 10 µM in assay [1] was found to be 47%.
